Laboratory results published in ChEMBL document CHEMBL1131592, “DNA-Directed alkylating agents. 7. Synthesis, DNA interaction, and antitumor activity of bis(hydroxymethyl)- and bis(carbamate)-substituted pyrrolizines and imidazoles” (J Med Chem, 1998).
pIC50: −log10 of the molar value.

Assays:
Nucleic Acid = experiment: Rate constants (1/s x 10e4) for loss of compound when incubated with calf thymus DNA in SHE buffer (pH 7.0) at 37 degree Centigrade, as determined by HPLC; assay type: nucleic-acid assay; conditions: Bos taurus
Summary of the method: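 Aliquots extracted into 1-butanol with NaOAc; unreacted drug quantified by C-18 reverse-phase HPLC, 254 nm. kobs (hydrolysis plus alkylation) from ln(peak area) vs time fit.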

P388 = experiment: Compound was evaluated for reduction in P388 (type I DNA) cell numbers to 50% of control values after a 72 hour exposure.; assay type: functional, cell-based; conditions: Mus musculus, P388, 72 h
Summary of the method: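 P388 murine leukemia cells, log-phase cultures; drug present throughout 72 h growth period. IC50 = nominal drug concentration reducing cell density to 50% of control; eight control wells per plate. Averages of at least two (table footnote: three) independent determinations.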

k obs (Nucleic Acid)	pIC50 (P388)	Structure (SMILES)
0.000161 s⁻¹	6.10	CNC(=O)OCc1nc(SC)n(CCCc2ccc(Nc3c4ccccc4nc4ccccc34)cc2)c1COC(=O)NC
	< 4.70	O=C(Nc1ccc(CCCn2cnc(CO)c2CO)cc1)c1ccc(Nc2ccnc3ccccc23)cc1
	4.80	CNC(=O)OCc1ncn(CCCc2ccc(Nc3c4ccccc4nc4ccccc34)cc2)c1COC(=O)NC
	4.92	OCc1ncn(CCCc2ccc(Nc3c4ccccc4nc4ccccc34)cc2)c1CO
	5.89	CSc1nc(CO)c(CO)n1CCCc1ccc(Nc2c3ccccc3nc3ccccc23)cc1
8.8e-05 s⁻¹	4.96	CNC(=O)OCc1nc(SC)n(CCCc2ccc(NC(=O)c3ccc(Nc4ccnc5ccccc45)cc3)cc2)c1COC(=O)NC
0.000187 s⁻¹	5.89	OCc1c(CO)c2n(c1CCCc1ccc(Nc3c4ccccc4nc4ccccc34)cc1)CCC2
0.000158 s⁻¹	7.52	O=C(Nc1ccc(CCc2c(CO)c(CO)c3n2CCC3)cc1)c1ccc(Nc2ccnc3ccccc23)cc1
	< 4.70	CNC(=O)OCc1ncn(CCCc2ccc(NC(=O)c3ccc(Nc4ccnc5ccccc45)cc3)cc2)c1COC(=O)NC
0.000134 s⁻¹	< 4.70	CNC(=O)OCc1nc(SC)n(C)c1COC(=O)NC
0.000186 s⁻¹	6.96	O=C(Nc1ccc(CCCc2c(CO)c(CO)c3n2CCC3)cc1)c1ccc(Nc2ccnc3ccccc23)cc1
	< 4.70	CSc1nc(CO)c(CO)n1CCCc1ccc(NC(=O)c2ccc(Nc3ccnc4ccccc34)cc2)cc1
